The text below walks through data of ChEMBL document CHEMBL4376885 (J Med Chem, 2020).

Molecules are shown by their SMILES. Bounds are passed on as bounds.

For series [1], the system named is Human immunodeficiency virus 1. Kind of series: Antiviral activity against HIV1 3B infected in human MT4 cells assessed as protection against virus-induced cytopathic effect incubated for 5 days by MTT assay. The note with it: Human immunodeficiency virus 1, 3B, MT4, 120 h. It is filed as functional, organism-based.
Series [2] concerns Human immunodeficiency virus 1. Kind of series: Antiviral activity against NNRTI-resistant HIV1 RES056 containing reverse transcriptase K103N+Y181C mutant infected in human MT4 cells assessed as protection against virus-induced cytopathic effect incubated for 5 days by MTT assay. It is filed as functional, organism-based. The note with it: Human immunodeficiency virus 1, RES056, MT4, 120 h.

Series [3] has as its system Human immunodeficiency virus 1. Kind of series: Antiviral activity against HIV1 containing reverse transcriptase K103N mutant infected in human MT4 cells assessed as protection against virus-induced cytopathic effect incubated for 5 days by MTT assay. The class given is functional, organism-based. The conditions noted are these: Human immunodeficiency virus 1, MT4, 120 h.

Series [4] is described as follows: Tmax in Wistar rat at 10 mg/kg, po by LC-MS/MS analysis. It is filed as ADME, organism-based. The conditions noted are these: in vivo. In outline: (§1)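 Single dose, intravenous at 2 mg/kg or oral at 10 mg/kg, in Wistar rats and Kunming mice.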
Series [5] is described as follows: Toxicity in Kunming mouse assessed as induction of mortality at 2000 mg/kg, po administered as single dose measured during 7 days post dose. It is filed as organism-based. The note with it: in vivo, 168 h. In outline: (§2)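 Kunming mice received a single oral 2000 mg/kg dose and were followed for 7 days alongside an untreated control group. Mortality, poisoning symptoms and behaviour were recorded, and relative body-weight change was tracked.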

For series [6], the system named is Human immunodeficiency virus 1. The experiment in a line: Antiviral activity against HIV1 containing reverse transcriptase Y181C mutant infected in human MT4 cells assessed as protection against virus-induced cytopathic effect incubated for 5 days by MTT assay. The class given is functional, organism-based. The conditions noted are these: Human immunodeficiency virus 1, MT4, 120 h.

The test system of series [7] is Human immunodeficiency virus 1. The experiment in a line: Antiviral activity against HIV1 containing reverse transcriptase E138K mutant infected in human MT4 cells assessed as protection against virus-induced cytopathic effect incubated for 5 days by MTT assay. It is filed as functional, organism-based. The conditions noted are these: Human immunodeficiency virus 1, MT4, 120 h.

Series [8] is described as follows: Tmax in Kunming mouse at 10 mg/kg, po by LC-MS/MS analysis. It is filed as ADME, organism-based. The conditions noted are these: in vivo. The procedure, abridged:
as §1

A short description of series [9]: Toxicity in Kunming mouse assessed as induction of poisoning symptoms at 2000 mg/kg, po administered as single dose measured during 7 days post dose. It is filed as organism-based. The note with it: in vivo, 168 h. The procedure, abridged: as §2
In series [10] the test system is Human immunodeficiency virus 1. The experiment in a line: Antiviral activity against HIV1 containing reverse transcriptase Y188L mutant infected in human MT4 cells assessed as protection against virus-induced cytopathic effect incubated for 5 days by MTT assay. The conditions noted are these: Human immunodeficiency virus 1, MT4, 120 h. The class given is functional, organism-based.

The subject of series [11] is Human immunodeficiency virus 1. The experiment in a line: Antiviral activity against HIV1 containing reverse transcriptase L100I mutant infected in human MT4 cells assessed as protection against virus-induced cytopathic effect incubated for 5 days by MTT assay. It is filed as functional, organism-based. The conditions noted are these: Human immunodeficiency virus 1, MT4, 120 h.

A short description of series [12]: Tmax in Kunming mouse at 2 mg/kg, iv by LC-MS/MS analysis. It is filed as ADME, organism-based. The note with it: in vivo. The procedure, abridged:
as §1

Series [13] is described as follows: Toxicity in Kunming mouse assessed as induction of body weight changes at 2000 mg/kg, po administered as single dose measured during 7 days post dose. The class given is organism-based. The note with it: in vivo, 168 h. In outline:
as §2

Series [14] has as its system Human immunodeficiency virus 1. Kind of series: Antiviral activity against HIV1 containing reverse transcriptase F227L+V106A mutant infected in human MT4 cells assessed as protection against virus-induced cytopathic effect incubated for 5 days by MTT assay. The conditions noted are these: Human immunodeficiency virus 1, MT4, 120 h. The class given is functional, organism-based.

A further series deals with Cytochrome P450 2D6 (Homo sapiens, UniProt P10635). Kind of series: Inhibition of CYP2D6 in human liver microsomes using dextromethorphan substrate in presence of NADPH incubated for 10 mins. It is filed as ADME.
Series [15] can be described thus: Tmax in Wistar rat at 2 mg/kg, iv by LC-MS/MS analysis. The conditions noted are these: in vivo. The class given is ADME, organism-based. In outline: as §1
Series [16] is described as follows: Toxicity in Kunming mouse assessed as induction of abnormal behaviors at 2000 mg/kg, po administered as single dose measured during 7 days post dose. The class given is organism-based. The conditions noted are these: in vivo, 168 h. In outline: as §2

Sequence of Cytochrome P450 2D6 (P10635 whole entry): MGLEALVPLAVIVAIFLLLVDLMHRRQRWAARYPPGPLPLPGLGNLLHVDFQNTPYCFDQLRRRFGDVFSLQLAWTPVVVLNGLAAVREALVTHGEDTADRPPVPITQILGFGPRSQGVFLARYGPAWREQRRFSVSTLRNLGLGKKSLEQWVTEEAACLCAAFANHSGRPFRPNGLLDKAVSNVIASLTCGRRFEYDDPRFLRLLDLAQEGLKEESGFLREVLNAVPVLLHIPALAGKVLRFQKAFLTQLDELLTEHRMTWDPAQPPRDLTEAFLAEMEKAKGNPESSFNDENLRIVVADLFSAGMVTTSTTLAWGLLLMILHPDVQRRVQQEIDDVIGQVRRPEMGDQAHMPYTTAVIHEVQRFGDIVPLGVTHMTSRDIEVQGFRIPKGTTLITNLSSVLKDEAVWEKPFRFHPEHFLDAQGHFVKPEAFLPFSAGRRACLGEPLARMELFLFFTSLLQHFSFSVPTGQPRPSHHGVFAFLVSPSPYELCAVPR

For the compound `Cc1cc(C#N)cc(C)c1Oc1nc(Nc2ccc(C#N)c(F)c2)nc2c1COC2`, the EC50 in [1] was 2.99 nM; in [2], 274 nM.

On to `Cc1cc(C#N)cc(C)c1Oc1nc(Nc2ccc(C#N)c(F)c2F)nc2ccsc12`, for which, in series [1], the EC50 stood at 226 nM.

On to `Cc1cc(C#N)cc(C)c1Oc1nc(Nc2ccc(C#N)c(F)c2)nc2ccccc12`, for which the EC50 was found to be 8.07 nM in [1] and 148 nM in series [2].

In the case of `Cc1cc(C#N)cc(C)c1Oc1ccnc(Nc2ccc(C#N)c(F)c2)n1`, the EC50 in [1] turned out to be 6.33 nM; in series [2], 388 nM.

Consider `Cc1cc(/C=C/C#N)cc(C)c1Oc1nc(Nc2ccc(C#N)c(C(F)(F)F)c2)nc2sccc12`, for which the EC50 in series [1] turned out to be 35.3 nM; in series [2] it was 140 nM.

Consider `Cc1cc(/C=C/C#N)cc(C)c1Oc1nc(Nc2ccc(C#N)cc2F)nc2sccc12`, for which the EC50 was 7.13 nM in series [1] and 473 nM in [2].

As for `Cc1cc(/C=C/C#N)cc(C)c1Oc1nc(Nc2ccc(C#N)c(F)c2F)nc2sccc12`, the EC50 in series [1] was determined as 18.6 nM; in series [2] it was 2350 nM.

With `Cc1cc(C#N)cc(C)c1Oc1nc(Nc2ccc(C#N)c(F)c2)nc2ccsc12`, the EC50 was 6.74 nM in [1] and 50.1 nM in series [2].

For the compound `Cc1cc(C#N)cc(C)c1Oc1nc(Nc2ccc(C#N)c(F)c2)nc2scnc12`, the EC50 in [1] was 3.72 nM; in series [2] it was 162 nM.

Take `Cc1cc(C#N)cc(C)c1Oc1nc(Nc2ccc(C#N)c(F)c2)nc2cccc(F)c12`: the EC50 was 12.3 nM in [1] and 182 nM in [2].

Take `Cc1cc(C#N)cc(C)c1Oc1nc(Nc2ccc(C#N)c(F)c2)nc2sccc12`: the EC50 was determined as 10.1 nM in series [1] and 119 nM in series [2].

As for `Cc1cc(C#N)cc(C)c1Oc1nc(Nc2ccc(C#N)c(C(F)(F)F)c2)nc2ccsc12`, the EC50 in [1] was determined as 29.2 nM.

For the compound `Cc1cc(/C=C/C#N)cc(C)c1Oc1nc(Nc2ccc(C#N)c(F)c2)nc2ccsc12`, the EC50 was less than 3.62 nM in series [3]; 8.49 nM in series [6]; 8.6 nM in series [1]; 9.4 nM in series [7]; 8.15 nM in series [10]; less than 3.62 nM in series [11]. In addition, the EC50 in series [14] was 9.28 nM; in [2], 21.5 nM. In addition, the Tmax in series [4] was 30 min; in series [8], 60 min; in [12], 1.98 min; in [15], 1.98 min. The Activity entry in series [5], in [9], in series [13] and in series [16] was “Non-Toxic” throughout. Also, the IC50 on Cytochrome P450 2D6 was greater than 50000 nM.

Regarding `Cc1cc(C#N)cc(C)c1Oc1nc(Nc2ccc(C#N)cc2F)nc2sccc12`, in [1], the EC50 came out at 24 nM.

For `Cc1cc(C#N)cc(C)c1Oc1nc(Nc2ccc(C#N)c(F)c2)nc2c1CCCC2`, the EC50 is 11.3 nM in series [1] and 180 nM in series [2].

With `Cc1cc(C#N)cc(C)c1Oc1nc(Nc2ccc(C#N)c(F)c2)nc2c1SCC2`, the values for the EC50 in series [1] and in series [2] were 6.31 nM and 107 nM, respectively.

For `Cc1cc(C#N)cc(C)c1Oc1nc(Nc2ccc(C#N)c(F)c2)nc2cc[nH]c12`, the EC50 came out at 2.89 nM in [1] and 29.4 nM in series [2].

On to `Cc1cc(/C=C/C#N)cc(C)c1Oc1nc(Nc2ccc(C#N)cc2C(F)(F)F)nc2ccsc12`, for which the results for the EC50 in [1] and in series [2] were 24.5 nM and 48.4 nM, respectively.

With `Cc1cc(C#N)cc(C)c1Oc1nc(Nc2ccc(C#N)cc2C(F)(F)F)nc2sccc12`, the EC50 in [1] came out at 1280 nM.

`Cc1cc(C#N)cc(C)c1Oc1nc(Nc2ccc(C#N)c(C(F)(F)F)c2)nc2sccc12`: the EC50 in [1] amounted to 44.9 nM.

Take `Cc1cc(/C=C/C#N)cc(C)c1Oc1nc(Nc2ccc(C#N)c(F)c2F)nc2ccsc12`: the EC50 worked out at 8.92 nM in series [1] and 1090 nM in [2].

Consider `Cc1cc(C#N)cc(C)c1Oc1nc(Nc2ccc(C#N)cc2C(F)(F)F)nc2ccsc12`, for which, in series [1], the EC50 is 896 nM.

Consider `Cc1cc(/C=C/C#N)cc(C)c1Oc1nc(Nc2ccc(C#N)cc2F)nc2ccsc12`, for which the EC50 in series [1] worked out at 6.34 nM; in series [2] it was 561 nM.

With `Cc1cc(C#N)cc(C)c1Oc1nc(Nc2ccc(C#N)c(F)c2)nc2c1CSC2`, the EC50 stood at 20.7 nM in series [1] and 611 nM in [2].

Take `Cc1cc(/C=C/C#N)cc(C)c1Oc1nc(Nc2ccc(C#N)c(F)c2)nc2sccc12`: the EC50 was 7.36 nM in series [3]; 26.3 nM in series [6]; 7.64 nM in [1]; 29.7 nM in series [7]; 35.7 nM in series [10]; 5.55 nM in series [11]. The EC50 in series [14] was 32.8 nM; in [2], 33.4 nM.

As to `Cc1cc(C#N)cc(C)c1Oc1nc(Nc2ccc(C#N)c(F)c2)nc2ncsc12`, the EC50 in series [1] is 3 nM; in [2], 131 nM.

Turning to `Cc1cc(C#N)cc(C)c1Oc1nc(Nc2ccc(C#N)c(F)c2)nc2c1CCC2`, the EC50 stood at 37.7 nM in series [1] and 951 nM in series [2].

Consider `Cc1cc(C#N)cc(C)c1Oc1nc(Nc2ccc(C#N)c(F)c2F)nc2sccc12`, for which the EC50 in series [1] was 40.3 nM.

As for `Cc1cc(/C=C/C#N)cc(C)c1Oc1nc(Nc2ccc(C#N)cc2C(F)(F)F)nc2sccc12`, in series [1], the EC50 stood at 166 nM.

Take `Cc1cc(/C=C/C#N)cc(C)c1Oc1nc(Nc2ccc(C#N)c(C(F)(F)F)c2)nc2ccsc12`: the EC50 in series [1] worked out at 146 nM.

For the compound `Cc1cc(C#N)cc(C)c1Oc1nc(Nc2ccc(C#N)cc2F)nc2ccsc12`, the EC50 in series [1] amounted to 30.4 nM.

For the compound `Cc1cc(C#N)cc(C)c1Oc1nc(Nc2ccc(C#N)cc2)nc(N)c1Br` [ETRAVIRINE], the values for the EC50 in series [1] and in series [2] were 2.55 to 3.13 nM and 32.2 to 37.9 nM, respectively.

As for `Cc1cc(C#N)cc(C)c1Oc1cc(Cl)nc(Nc2ccc(C#N)c(F)c2)n1`, the EC50 in series [1] stood at 48.9 nM; in [2], 898 nM.

Turning to `O=C1Nc2ccc(Cl)cc2[C@@](C#CC2CC2)(C(F)(F)F)O1` [EFAVIRENZ], the EC50 in series [1] was 2.31 to 2.49 nM; in series [2], 186 to 260 nM.
